The record followed here is article PMC6311382 (Angewandte Chemie (International ed. in English), 2015).

In general, solubility (kinetic) refers to the concentration staying in solution when a stock, usually in DMSO, is diluted into the medium. A word on the koff: it is the first-order rate constant of dissociation. A lower koff goes with slow dissociation.

Data set [1] has as its target T1, H. pylori HtrA (Helicobacter pylori, UniProt G2J5T2).
T1 sequence (G2J5T2 18-475): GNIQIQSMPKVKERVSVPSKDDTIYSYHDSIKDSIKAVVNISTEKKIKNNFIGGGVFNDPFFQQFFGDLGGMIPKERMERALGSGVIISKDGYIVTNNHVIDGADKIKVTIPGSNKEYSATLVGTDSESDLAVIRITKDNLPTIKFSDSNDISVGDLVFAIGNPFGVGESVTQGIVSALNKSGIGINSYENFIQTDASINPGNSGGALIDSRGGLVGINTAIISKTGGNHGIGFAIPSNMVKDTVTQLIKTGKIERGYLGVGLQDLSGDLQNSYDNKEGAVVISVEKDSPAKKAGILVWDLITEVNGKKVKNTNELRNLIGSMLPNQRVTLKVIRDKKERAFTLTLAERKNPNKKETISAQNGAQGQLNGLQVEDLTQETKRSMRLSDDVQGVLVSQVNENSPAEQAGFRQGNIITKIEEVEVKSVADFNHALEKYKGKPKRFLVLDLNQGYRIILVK
The data set can be described thus: 1H STD NMR binding experiment. The conditions noted are these: 10 μM HtrA.

The format of data set [2] is physicochemical. As to conditions: dynamic light scattering.
Data set [3] relates to wild-type Campylobacter jejuni transmigration. The data set can be described thus: Transwell migration assay, Campylobacter jejuni. The format is cell-based. The conditions noted are these: 50 and 100 μM, 24 h. A digest of the protocol: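 Transmigration of wild-type Campylobacter jejuni is followed over 24 h with test compound at two concentrations. Bacteria are counted as colony-forming units. N = 3 independent experiments. Significance at 24 h is tested by one-way ANOVA (Dunnett) against the untreated control.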

Data set [4] deals with wild-type H. pylori transmigration. The data set can be described thus: Transwell migration assay across polarized MKN-28 epithelial layer. Format: cell-based, Helicobacter pylori. The conditions noted are these: 50 μM, 24 h, MKN-28 cells. A digest of the protocol: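 Wild-type H. pylori crossing a polarized epithelial layer of human gastric adenocarcinoma MKN-28 cells in a transwell system, followed for 24 h with test compound at two concentrations. Transmigrated bacteria are read as colony-forming units. Significance at 24 h is tested by one-way ANOVA (Dunnett) against the untreated control.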

Data set [5] deals with T1, H. pylori HtrA. The data set can be described thus: SPR binding affinity and kinetics to HtrA. In general terms: Surface plasmon resonance follows binding to a sensor surface in real time, without labels.
The target of data set [6] is T1, H. pylori HtrA. As to the kind of experiment: Western blot analysis of recombinant E-cadherin cleavage by HtrA. Format: biochemical. A digest of the protocol: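 Recombinant full-length 130 kDa E-cadherin is incubated with H. pylori HtrA and test compound at a range of concentrations. HtrA proteolysis is read by Western blot as generation of the roughly 90 kDa soluble E-cadherin fragment.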
Background: A western blot detects proteins with antibodies after separation by electrophoresis.

For `CO[C@@H]1O[C@H](CO)[C@@H](O)[C@H](O)[C@H]1O` [β-methyl-D-glucoside, reference compound], the “saturation transfer / binding to HtrA” value at H. pylori HtrA [1] is recorded as “no saturation transfer”.

With `Cc1ccc(C)n1[C@@H](Cc1ccc(-c2ccc(C(=O)O)o2)cc1)C(=O)O` [Compound 2], the solubility (kinetic) in data set [2] is > 100 µM. For the same molecule, the “inhibition of C. jejuni transmigration, compared with H. pylori” value in data set [3] was “strikingly dissimilar outcome”. For the same molecule, the “inhibition of H. pylori transmigration” value in data set [4] was “significant effects”. The molecule also showed a koff at H. pylori HtrA [5] of 1.8 s⁻¹. Also, at H. pylori HtrA [5] (= −1.4 logKD/(number of non-hydrogen atoms)), the “LE (ligand efficiency)” value is 0.24. Also, the “proteolytic activity of HtrA” value at H. pylori HtrA [6] (at 50 μM) is reported as “blocked”. On H. pylori HtrA [6] (recombinant E-cadherin), the “concentration at which inhibition of E-cadherin cleavage is seen” value stood at 10 µM. Besides, on H. pylori HtrA [1], the “saturation transfer / binding to HtrA” value was “direct binding”.
